In publication PMC7012088 (Cancer Biology & Therapy, 2019):

Experiments:
[1] = Aqueous solubility in intravenous formulation; assay type: physicochemical; conditions: limited the dose to 13.4 mg/kg
ABCB1 = conditions: read-out: IC50 ABCB1 inhibition; in vitro; cited from earlier work
[2] = Botryllamide G plasma pharmacokinetics in wild-type mice; assay type: in vivo; conditions: male, FVB, mouse, iv, 13.4 mg/kg
Procedure, shortened: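 Destructive sampling (n = 3 per timepoint) ran 0.25–24 h into heparinized plasma. Phospholipid-removal/methanol precipitation, then isocratic C18 LC-MS/MS (20–50,000 ng/mL). AUClast used Bailer's method. t1/2 = ln2/terminal kEL, from concentrations above LLOQ.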

[3] = Abcg2 knockout animals (so in the source); cited from earlier work
[4] = Lapatinib brain and plasma exposure in Mdr1a/Mdr1b; assay type: in vivo, mouse; conditions: for lapatinib brain AUC through 8 h: Mdr1a/Mdr1b (-/-) mice; for AUC: male, FVB, mouse, brain, oral
[5] = Lapatinib brain and plasma exposure in wild-type FVB mice; assay type: in vivo, mouse

Row | lapatinib brain AUC through 8 h ([4]; lapatinib + botryllamide G) | lapatinib brain AUC through 8 h ([4]; lapatinib alone) | AUC [4] | AUC ([4]; 90 mg/kg) | Kp ([5]; male, FVB, mouse, brain and plasma, oral, 90 mg/kg) | AUC ([5]; male, FVB, mouse, plasma, oral, 90 mg/kg) | lapatinib brain exposure through 1 h (AUC0-1 h) ([5]; wild-type mice, doublet (lapatinib + botryllamide G)) | lapatinib brain exposure AUC through 24 h ([5]; wild-type mice, lapatinib + botryllamide G + tariquidar 4 mg/kg i.v. (triplet)) | lapatinib plasma AUC ([5]; wild-type mice, lapatinib + botryllamide G, 24 h) | lapatinib brain AUC through 24 h ([5]; wild-type mice, lapatinib alone (abstract)) | lapatinib brain exposure through 1 h (AUC0-1 h) ([5]; wild-type mice, singlet (lapatinib alone)) | lapatinib brain exposure through 1 h (AUC0-1 h) ([5]; wild-type mice, singlet (lapatinib alone), listed as Lapatinib) | lapatinib brain exposure through 1 h (AUC0-1 h) ([5]; wild-type mice, triplet (lapatinib + botryllamide G + tariquidar)) | lapatinib brain exposure through 1 h (AUC0-1 h) ([5]; wild-type mice, triplet (lapatinib + botryllamide G + tariquidar), listed as Lapatinib) | Compound | aqueous solubility [1] | IC50 (ABCB1) | AUC [2] | Cmax [2] | half-life [2] | increase in lapatinib brain concentrations [3]
1 |  |  |  |  |  |  |  |  |  |  |  |  |  |  | CO/C(=C\c1ccc(O)cc1)C(=O)N/C=C/c1cc(Br)c(O)c(Br)c1 [botryllamide G] | poor | > 50 µM | 2.09 µg·h/mL | 4.11 µg/mL | 4.6 h | 
2 | 4007 pg·h/mg | 2058 pg·h/mg | 4.01 µg·h/mL | 2.06 µg·h/mL | 0.067 | 66.4 µg·h/mL | 48.3 ± 14.9 pg·h/mg | 2878 pg·h/mg | 71,576 h*pg/mg | 4.461 µg·h/mL | 120 ± 39.9 pg·h/mg | 120 pg·h/mg | 298 ± 44.6 pg·h/mg | 298 pg·h/mg | CS(=O)(=O)CCNCc1ccc(-c2ccc3ncnc(Nc4ccc(OCc5cccc(F)c5)c(Cl)c4)c3c2)o1 [lapatinib, N-{3-chloro-4-[(3-fluorobenzyl)oxy]phenyl}-6-[5-({[2-(methylsulfonyl)ethyl]amino}methyl)-2-furyl]-4-quinazolinamine] |  |  |  |  |  | approximately 40 fold
